Most compounds without a hit are left out; they make up all but 4.8% or so of the library.
SKKanGAS inh: S. pyogenes SKKanGAS growth inhibitors in kanamycin, primary screen, streptokinase expression inhibitor project, SKKanGAS strain, BacTiter-Glo luminescence | 6 h | inhibition, % at 7.5 µM | 300,000 tested, 1.3% active | AID 1662, 2009;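 active = mean replicate score, as percent of positive control median, at least 50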;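 also: strain carries kanamycin resistance gene driven by streptokinase promoter and grows in 40 µg/ml kanamycin; loss of luminescence reflects streptokinase promoter inhibition or plain growth inhibition; 0% = median of DMSO wells and 100% = positive control at its reference dose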
Beta cell apopt: inhibitors of cytokine-induced beta cell apoptosis, primary screen, luminescence; INS-1E cytokine-induced death, ATP luminescence, 48 h; percent of positive-control rescue, neutral wells zero; protection from apoptosis, % (test concentration not listed); 300,000 tested, 0.8% active; AID 435005, 2010;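 active = Every replicate reaches about 75%, or at least half do and their mean reaches it too, limit read from the data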;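 also: 0% = cytokine-treated negative control wells and 100% = positive control rescue; higher means more ATP so stronger rescue from cytokine killing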
XBP1 UPR activ: activators of adaptive XBP1 UPR arm, primary screen, cell-based, CHO-XBP1 luciferase reporter, luminescence, uHTS. activation, % at 20 µM. 330,000 tested, 0.33% active. IRE1-XBP1 UPR activation; percent of tunicamycin response, DMSO as zero;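 active = versus positive control, 20 µM dose yields 30% or more activation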;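 also: 100% = tunicamycin at 10 µg/mL and 0% = DMSO only wells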
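Material: CHO-XBP1 cells stably carrying IRE1-XBP1-driven luciferase reporter / Amount: 1000 cells per well / Compound: 20 µM, 1% DMSO / Times: 6 h treatment, 37 °C / Detection: luciferase luminescence / Measure: % activation of reporter signal versus tunicamycin and DMSO controls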
CSC inhib: cancer stem cell viability inhibitors, primary screen, luminescence; cancer stem cell-like cells viability; inhibition, % at 7.5 µM; 300,000 tested, 1.1% active; AID 2717, 2010; in the data active = inhibition above about 75%; tested in HMLE shEcad cells
CHOP UPR activ: activators of apoptotic CHOP UPR arm, primary screen, cell-based, CHO-CHOP luciferase reporter, luminescence, uHTS; UPR activation; percent of tunicamycin response over DMSO baseline; activation, % at 10 µM; 330,000 tested, 0.34% active;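 active = at 10 µM dose, activation of 40% or more, normalized to positive control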;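 also: 100% = tunicamycin at 10 µg/mL and 0% = DMSO alone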
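Test system: CHO-CHOP cells, stable luciferase reporter of PERK-eIF2a-CHOP signalling | Quantity: 500 CHO-CHOP cells per well | Buffer or medium: F12 plus 10% serum | Compound dosing: 10 µM single point, 0.5% DMSO | Schedule: 6 h compound treatment, 37 °C | Signal: Luciferase luminescence | Control set: Tunicamycin high control, DMSO low control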
Mdm2-MdmX inh: inhibitors of human Mdm2-MdmX association, primary screen, cell-based, luminescence, split luciferase, SaOS-2, uHTS | Protein Mdm4 (Homo sapiens) + E3 ubiquitin-protein ligase Mdm2 (Homo sapiens), … | SaOS-2 split-luciferase Mdm2/MdmX complementation | inhibition, % at 8 µM | 330,000 tested, 3% active | AID 485346, 2010;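 active = inhibition of at least 50% at 8 µM in the primary screen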
Mdm2 MdmX conf: Mdm2-MdmX complex disruptors, retested hits, confirmation, luminescence, single concentration; shares compounds with Mdm2-MdmX inh; Mdm2-MdmX binding, luminescent assay; inhibition, % at 8 µM; 10,000 tested, 55% active; in the data active = inhibition above about 40%
FLuc counter: full-length luciferase signal inhibition, confirmation, counter-screen for Mdm2/MdmX interaction inhibitor project, cell-based, single concentration, SaOS-2 | SaOS-2 full-length luciferase counterscreen, luminescence | AID 504607, 2011 | inhibition, % at 8 µM | 6,200 tested, 77% active | shares compounds with Mdm2-MdmX inh;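 active = mean inhibition at 8 µM reaching about 37%, which flags the compound as non-specific, limit read from the data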;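 also: p53-null SaOS-2 cells with luciferase driven by a doxycycline-inducible promoter; compound on cells about two nights before reading with doxycycline added after day one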
* hit, by the source's call.

Screening O=C(N/N=C/c1ccc(O)cc1O)c1ccc(NC(=O)C2CCCCC2)cc1 returned SKKanGAS inh 2, Beta cell apopt inconclusive, XBP1 UPR activ -4, CSC inhib -4, CHOP UPR activ -1, Mdm2-MdmX inh 68*, Mdm2 MdmX conf 54* and FLuc counter 38*.
For COc1cc(C(=O)Nc2ccc(-c3nc4cc(C)ccc4o3)c(O)c2)cc(OC)c1OC the results were SKKanGAS inh 103*, Beta cell apopt 28, XBP1 UPR activ 10, CSC inhib 72, CHOP UPR activ 13, Mdm2-MdmX inh 74*, Mdm2 MdmX conf 52* and FLuc counter 41*.
Screening CCOC(=O)c1c(C)nc2sc3c(c2c1-c1ccc(OC)cc1)NC(c1ccccc1)NC3=O (stereo unspecified) returned SKKanGAS inh 23, Beta cell apopt -15, XBP1 UPR activ 0, CSC inhib -22, CHOP UPR activ 0 and Mdm2-MdmX inh -6.
COc1cc2ccccc2cc1C(=O)Nc1ccc(C)cc1 was read as SKKanGAS inh -2, Beta cell apopt 3, XBP1 UPR activ 1, CSC inhib 73, CHOP UPR activ 3 and Mdm2-MdmX inh -29.
Screening CN(C1CCCCC1)S(=O)(=O)c1ccc(=S)[nH]c1 returned Beta cell apopt -19, XBP1 UPR activ 0, CSC inhib -3, CHOP UPR activ -1 and Mdm2-MdmX inh -20.
CC(C)c1ccc2c(c1)C(N1CCNCC1)Cc1ccc(F)cc1S2 (stereo unspecified) was read as SKKanGAS inh 38, Beta cell apopt 116*, XBP1 UPR activ 23, CSC inhib 102*, CHOP UPR activ 5, Mdm2-MdmX inh 62* and Mdm2 MdmX conf 34.
`O=[N+]([O-])c1ccc(Cl)cc1Sc1nc2ccccc2o1` gave SKKanGAS inh 67*, Beta cell apopt -1, XBP1 UPR activ 4, CSC inhib 22, CHOP UPR activ 0, Mdm2-MdmX inh 54* and Mdm2 MdmX conf 16.
`CCN(CC)CCn1c2c(c(SCC(=O)Nc3nc(C)cs3)nc1=O)CCC2` gave SKKanGAS inh -2, Beta cell apopt -11, XBP1 UPR activ -4, CSC inhib -9, CHOP UPR activ 4, Mdm2-MdmX inh 52* and Mdm2 MdmX conf 15.
For CCCCCn1c(=NC(=O)c2cccnc2)c(C#N)cc2c(=O)n3cccc(C)c3nc21 the results were SKKanGAS inh 11, Beta cell apopt 14, XBP1 UPR activ 5, CSC inhib 44, CHOP UPR activ 4, Mdm2-MdmX inh 73*, Mdm2 MdmX conf 51* and FLuc counter 42*.
`O=C(COc1ccc2c(-c3ccccc3)cc(=O)oc2c1)NC1CCS(=O)(=O)C1` (stereo unspecified) gave Beta cell apopt -2, XBP1 UPR activ -1, CSC inhib -5, CHOP UPR activ 1 and Mdm2-MdmX inh 10.
Screening O=C(Oc1ccc(/C=N/Nc2nc(N3CCCCC3)nc(N3CCCCC3)n2)cc1)c1ccco1 returned SKKanGAS inh 14, XBP1 UPR activ 1, CSC inhib -12, CHOP UPR activ 1 and Mdm2-MdmX inh 15.
`N#Cc1nc(Cc2ccccc2)oc1NCc1cccnc1` gave SKKanGAS inh -4, Beta cell apopt -1, XBP1 UPR activ 1, CSC inhib -11, CHOP UPR activ -2 and Mdm2-MdmX inh 13.
